Values after ≈ are worked out from the molar mass of the structure shown. Active and inactive are the calls of the source. No cut-off for these calls is given here.
Columns and labels:
Assay type in all cases: functional
[1] = tested on: Pseudomonas aeruginosa; test: Antimicrobial activity against Pseudomonas aeruginosa 2036 at 35 degC after 18 to 24 hrs by NCCLS method based antimicrobial assay; conditions: for MBC: read-out: MBC99.9
[2] = tested on: Candida albicans; test: Antimicrobial activity against Candida albicans 3471 at 128 ug/disc at 37 degC after 24 to 72 hrs by agar-well diffusion assay; conditions: for zone of inhibition at 128 µg/disc: read-out: DIZ
In short: (§1)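 Potato dextrose agar base plates overlaid with seeded agar cooled to 40 °C and inoculated with spores from 10-day cultures, final 1 × 10⁶ spores/mL. Compounds dissolved in DMSO at 128 µg/mL and applied on 6 mm filter-paper discs placed on chilled seeded medium. Nystatin positive control, DMSO negative control. Incubation 24–72 h at 37 °C. Inhibition zone diameter read by vernier caliper.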

[3] = tested on: Bacillus subtilis; test: Antimicrobial activity against Bacillus subtilis 2250 at 128 ug/disc at 35 degC after 24 hrs by agar-well diffusion assay; conditions: for zone of inhibition at 128 µg/disc: Bacillus subtilis, 2250, 24 h, read-out: DIZ
In short: (§2)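 Agar-well diffusion: 24 h bacterial cultures adjusted to 0.5 McFarland (1.5 × 10⁸ CFU/mL) and mixed into molten Mueller-Hinton agar before pouring. 6 mm wells punched and each filled with 50 µL of compound stock or control. Plates incubated 35 °C for 24 h. Zone of growth inhibition diameter measured with vernier caliper.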

[4] = tested on: Aspergillus niger; test: Antimicrobial activity against Aspergillus niger 545 at 128 ug/disc at 37 degC after 24 to 72 hrs by agar-well diffusion assay; conditions: in the assay text read “disc diffusion assay” for “agar-well diffusion assay”; in short: as §1
[5] = tested on: Pseudomonas aeruginosa; test: Antimicrobial activity against Pseudomonas aeruginosa 2036 at 128 ug/disc at 35 degC after 24 hrs by agar-well diffusion assay; conditions: for zone of inhibition at 128 µg/disc: Pseudomonas aeruginosa, 2036, 24 h, read-out: DIZ; in short: as §2
[6] = tested on: Staphylococcus aureus; test: Antimicrobial activity against Staphylococcus aureus 2079 at 35 degC after 18 to 24 hrs by NCCLS method based antimicrobial assay; conditions: for MBC: read-out: MBC99.9
[7] = tested on: Bacillus subtilis; test: Antimicrobial activity against Bacillus subtilis 2250 at 35 degC after 18 to 24 hrs by NCCLS method based antimicrobial assay; conditions: for MBC: read-out: MBC99.9
[8] = tested on: Aspergillus niger; test: Antimicrobial activity against Aspergillus niger 545 at 35 degC after 48 hrs by CLSI method based antimicrobial assay
In short: (§3)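 Broth microdilution following CLSI guidelines over 256 to 1 µg/mL. MIC90 is the lowest concentration completely inhibiting growth. For MFC, 0.1 mL from each tube spread on agar and CFU counted after 48 h at 35 °C; MFC is lowest concentration killing 99.9% of inoculum. MFC/MIC ratio calculated: […], ≤4 as fungicidal.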

[9] = tested on: Escherichia coli; test: Antimicrobial activity against Escherichia coli 2109 at 128 ug/disc at 35 degC after 24 hrs by agar-well diffusion assay; conditions: for zone of inhibition at 128 µg/disc: Escherichia coli, 2109, 24 h, read-out: DIZ; in short: as §2
[10] = tested on: Staphylococcus aureus; test: Antimicrobial activity against Staphylococcus aureus 2079 at 128 ug/disc at 35 degC after 24 hrs by agar-well diffusion assay; conditions: for zone of inhibition at 128 µg/disc: Staphylococcus aureus, 2079, 24 h, read-out: DIZ; in short: as §2
[11] = tested on: Candida albicans; test: Antimicrobial activity against Candida albicans 3471 at 35 degC after 48 hrs by CLSI method based antimicrobial assay; conditions: for MFC: read-out: MFC99.9; in short: as §3
[12] = tested on: Escherichia coli; test: Antimicrobial activity against Escherichia coli 2109 at 35 degC after 18 to 24 hrs by NCCLS method based antimicrobial assay; conditions: for MBC: read-out: MBC99.9
[13] = tested on: Candida albicans; test: Ratio of MFC99.9 to MIC90 for Candida albicans 3471 at 35 degC after 48 hrs by CLSI method based antimicrobial assay; in short: as §3

Compound | MIC [1] | MIC [6] | MIC [7] | MIC [8] | MIC [11] | MIC [12] | MBC [1] [µg/mL] | diameter of the inhibition zone (DIZ) [2] | diameter of the inhibition zone (DIZ) [3] | diameter of the inhibition zone (DIZ) [4] | zone of inhibition at 128 µg/disc [5] [mm] | MBC99.9 [6] | MBC99.9 [7] | MFC99.9 [8] | diameter of the inhibition zone (DIZ) [9] | diameter of the inhibition zone (DIZ) [10] | MFC99.9 [11] | MBC99.9 [12] | MBC99.9 [1] | zone of inhibition at 128 µg/disc [2] [mm] | further results
FC(F)(F)c1cc(/C(Cn2nnc3ccccc32)=N\Nc2nc(-c3cc(C(F)(F)F)cc(C(F)(F)F)c3)cs2)cc(C(F)(F)F)c1 | inactive | inactive | inactive | inactive |  | 128 µg/mL (≈ 188 µM) |  |  | inactive | inactive |  | inactive | inactive | inactive |  | inactive |  |  | inactive | 11.7 | Ratio [13]: 2; diameter of the inhibition zone (DIZ) [5]: inactive; zone of inhibition at 128 µg/disc [9]: 16.4 mm; MIC ([11]; Candida albicans, 3471, 48 h): 128 µg/mL (≈ 188 µM); MFC ([11]; Candida albicans, 3471, 48 h): 256 µg/mL (≈ 375 µM); MBC [12]: 256 µg/mL (≈ 375 µM)
FC(F)(F)c1cc(/C(Cn2nnc3ccccc32)=N\Nc2nc(-c3ccc(Br)cc3)cs2)cc(C(F)(F)F)c1 | 64 µg/mL (≈ 102 µM) | inactive | inactive | inactive | inactive | inactive | 128 (≈ 205 µM) | inactive | inactive | inactive | 15.6 | inactive | inactive | inactive |  | inactive | inactive | inactive |  |  | 
O=[N+]([O-])c1ccc(/C(Cn2nnc3ccccc32)=N\Nc2nc(-c3ccc(Cl)cc3)cs2)cc1 | 64 µg/mL (≈ 131 µM) | inactive | inactive | inactive | inactive | 64 µg/mL (≈ 131 µM) | 128 (≈ 261 µM) | inactive | inactive | inactive | 16.7 | inactive | inactive | inactive |  | inactive | inactive |  |  |  | zone of inhibition at 128 µg/disc [9]: 18.7 mm; MBC [12]: 128 µg/mL (≈ 261 µM)

More lines, main results first:

MIC [1] | MIC [6] | MIC [7] | MIC [8] | MIC [11] | MIC [12] | Compound | MBC [1] [µg/mL] | diameter of the inhibition zone (DIZ) [2] | diameter of the inhibition zone (DIZ) [3] | diameter of the inhibition zone (DIZ) [4] | zone of inhibition at 128 µg/disc [5] [mm] | MBC99.9 [6] | MBC99.9 [7] | MFC99.9 [8] | diameter of the inhibition zone (DIZ) [9] | diameter of the inhibition zone (DIZ) [10] | MFC99.9 [11] | MBC99.9 [12] | MBC99.9 [1] | zone of inhibition at 128 µg/disc [2] [mm] | further results
128 µg/mL (≈ 240 µM) | inactive | inactive | inactive | inactive | inactive | O=[N+]([O-])c1ccc(-c2csc(N/N=C(/Cn3nnc4ccccc43)c3ccc(Br)cc3)n2)cc1 | 256 (≈ 479 µM) | inactive | inactive | inactive | 13.2 | inactive | inactive | inactive | inactive | inactive | inactive | inactive |  |  | 
inactive | 32 µg/mL (≈ 56.3 µM) | 128 µg/mL (≈ 225 µM) | inactive |  | inactive | Brc1ccc(/C(Cn2nnc3ccccc32)=N\Nc2nc(-c3ccc(Br)cc3)cs2)cc1 |  |  |  | inactive |  |  |  | inactive | inactive |  |  | inactive | inactive | 18.1 | zone of inhibition at 128 µg/disc [3]: 17.2 mm; Ratio [13]: 2; diameter of the inhibition zone (DIZ) [5]: inactive; MBC [6]: 64 µg/mL (≈ 113 µM); MBC [7]: 256 µg/mL (≈ 450 µM); zone of inhibition at 128 µg/disc [10]: 23.4 mm; MIC ([11]; Candida albicans, 3471, 48 h): 32 µg/mL (≈ 56.3 µM); MFC ([11]; Candida albicans, 3471, 48 h): 64 µg/mL (≈ 113 µM)
inactive | 64 µg/mL (≈ 126 µM) | 64 µg/mL (≈ 126 µM) | inactive |  | inactive | Fc1ccc(/C(Cn2nnc3ccccc32)=N\Nc2nc(-c3ccc(Br)cc3)cs2)cc1 |  |  |  | inactive |  |  |  | inactive | inactive |  |  | inactive | inactive | 14.7 | zone of inhibition at 128 µg/disc [3]: 22.8 mm; Ratio [13]: 2; diameter of the inhibition zone (DIZ) [5]: inactive; MBC [6]: 128 µg/mL (≈ 252 µM); MBC [7]: 128 µg/mL (≈ 252 µM); zone of inhibition at 128 µg/disc [10]: 20.9 mm; MIC ([11]; Candida albicans, 3471, 48 h): 128 µg/mL (≈ 252 µM); MFC ([11]; Candida albicans, 3471, 48 h): 256 µg/mL (≈ 505 µM)

Source: ChEMBL document CHEMBL2021913, “Synthesis and biological evaluation of some novel thiazole substituted benzotriazole derivatives” (2012)
